From ChEMBL document CHEMBL1125425, “Synthesis and muscarinic activities of quinuclidin-3-yltriazole and -tetrazole derivatives” (J Med Chem, 1992)

Legend:
[1] = target: Muscarinic acetylcholine receptor (Rattus norvegicus) (UniProt P08482+P08483+P08485+P08911+P10980); assay: Ratio of IC50(QNB) to IC50(OXO-M) was determined; assay type: protein assay
[2] = target: Muscarinic acetylcholine receptor; assay: Compound was tested in vitro for its binding affinity to muscarinic acetylcholine receptor from rat cortical homogenates using [3H]QNB as radioligand
[3] = target: Muscarinic acetylcholine receptor; assay: Compound was tested in vitro for its binding affinity to muscarinic acetylcholine receptor from rat cortical homogenates using [3H]OXO-M as radioligand
Outline: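 Hooded Lister rat cerebral cortex washed membranes in 50 mM Tris pH 7.7 plus 2 mM MgCl2; 2 nM [3H]oxotremorine-M; nonspecific binding with 10 μM oxotremorine; 37 °C for 30 min; filtration on filters presoaked in 0.05% polyethylenimine, scintillation counting. IC50 is the geometric mean of at least two separate experiments, seven concentrations each.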

[4] = target: Muscarinic acetylcholine receptor; assay: In vitro inhibition of [3H]QNB binding to Muscarinic receptor from rat cortical homogenates
[5] = target: Muscarinic acetylcholine receptor; assay: In vitro inhibition of [3H]OXO-M binding to Muscarinic receptor from rat cortical homogenates

| SMILES | Ratio [1] | IC50 [2] [µM] | IC50 [3] [µM] | IC50 [4] [µM] | IC50 [5] [µM] |
| --- | --- | --- | --- | --- | --- |
| Cc1cnnn1C1CN2CCC1CC2 (centres undefined) | 4.9 | 33 | 6.7 | – | – |
| Cn1nncc1C1CN2CCC1CC2 (centres undefined) | – | – | – | 29 | 0.93 |
| C[N+](C)(C)CC#CCN1CCCC1=O.[I-] [OXOTREMORINE METHIODIDE] | 1820 | 23 | 0.013 | – | – |
| Cn1cc(C2CN3CCC2CC3)nn1 (centres undefined) | – | – | – | 53 | 4.6 |
| Cn1ncc(C2CN3CCC2CC3)n1 (centres undefined) | – | – | – | 4.5 | 0.048 |
| O=C1CCCN1CC#CCN1CCCC1 [OXOTREMORINE] | – | – | – | 3.3 | 0.017 |
| c1nnn(C2CN3CCC2CC3)n1 (centres undefined) | – | – | – | 16 | 0.24 |
| c1nnnn1C1CN2CCC1CC2 (centres undefined) | 49 | 115 | 2.3 | – | – |
| Cc1ncn(C2CN3CCC2CC3)n1 (centres undefined) | – | – | – | 4.5 | 0.075 |
| c1ncn(C2CN3CCC2CC3)n1 (centres undefined) | 65 | 28 | 0.43 | – | – |
| Cn1nnnc1C1CN2CCC1CC2 (centres undefined) | – | – | – | 60 | 6.5 |
| Cc1nnn(C2CN3CCC2CC3)n1 (centres undefined) | 92 | 2.8 | 0.03 | – | – |
| Cn1nnc(C2CN3CCC2CC3)n1 (centres undefined) | – | – | – | 5.1 | 0.14 |
| Cc1cn(C2CN3CCC2CC3)nn1 (centres undefined) | – | – | – | 20 | 5 |
| Cn1cnc(C2CN3CCC2CC3)n1 (centres undefined) | – | – | – | 30 | 3.4 |
| c1nncn1C1CN2CCC1CC2 (centres undefined) | – | – | – | 165 | 40 |
| Cc1cnn(C2CN3CCC2CC3)n1 (centres undefined) | – | – | – | 1.6 | 0.17 |
